Values joined by “and” are separate entries in the source; they are usually repeats but may differ in a detail not shown here. Identical values can stand only once.
Tests used:
[1] = tested on: MDA-MB-231; assay: Inhibition of [3H]thymidine incorporation into hormone independent MDA-MB 231 human breast cancer cells at 1*10^-5 M; type: functional
Method in brief: (§1)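 MDA-MB 231 cells grown in McCoy 5a with 10% newborn calf serum and gentamycin. Replicate plates were switched to 5% serum 1 h before the run. Compounds were added in Me2SO (final 0.1%). Read-out was [3H]thymidine incorporation into TCA-precipitable material.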

[2] = target: T1, Estrogen receptor (Mus musculus) (UniProt O08537+P19785); assay: Anti-estrogenic activity in mouse uterotrophic assay at 5 ug as uterus dry weight (mg)/body weight (g) *100; type: functional, tissue-based
Method in brief: (§2)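 Mice dosed sc on 3 consecutive days (dose per animal), together with […] estrone per animal per day. Uterus dry weight (mg)/body weight (g) × 100 was taken 24 h after the last injection, as mean ± SD of 10 animals. Significance by Wilcoxon–Mann–Whitney U test.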

[3] = tested on: MDA-MB-231; assay: (§3) Inhibition of [3H]thymidine incorporation into hormone independent MDA-MB 231 human breast cancer cells at 1x10E-6M; type: functional; method in brief: as §1
[4] = tested on: MDA-MB-231; assay: Growth inhibition of hormone independent MDA-MB 231 human breast cancer cells at 1x10E-5 M
[5] = tested on: MDA-MB-231; assay: Inhibition of [3H]thymidine incorporation into hormone independent MDA-MB 231 human breast cancer cells at 1x10E-5 M; type: functional; method in brief: as §1
[6] = target: T1, Estrogen receptor (Mus musculus); assay: Estrogenic activity in mouse uterotrophic assay at 625 ug as uterus dry weight (mg)/body weight (g) *100; type: functional, tissue-based
Method in brief: (§4)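 Mouse uterotrophic test with the compound alone given sc on 3 consecutive days (dose per animal). Uterus dry weight (mg)/body weight (g) × 100 was measured 24 h after the last injection, as mean ± SD of 10 animals. Significance by Wilcoxon–Mann–Whitney U test.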

[7] = tested on: Rattus norvegicus; assay: Change in body weight of DMBA-induced hormone dependent mammary carcinoma tumor bearing rats at 2 mg/kg after 7 day therapy in 9 animals; type: functional
[8] = target: T1, Estrogen receptor (Mus musculus); assay: Anti-estrogenic activity in mouse uterotrophic assay at 25 ug as uterus dry weight (mg)/body weight (g) *100; type: functional, tissue-based; method in brief: as §2
[9] = tested on: Rattus norvegicus; assay: Progressive DMBA-induced hormone dependent mammary carcinoma tumors in rats at 2 mg/kg in 9 animals; type: functional
Method in brief: (§5)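 Sprague-Dawley rats bearing established DMBA-induced mammary carcinomas that arose 5–10 weeks after DMBA. Dosed sc as one daily dose Monday to Thursday and a double dose on Friday. Controls got vehicle alone. Tumor area was followed over treatment.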

[10] = target: T1, Estrogen receptor (Mus musculus); assay: Anti-estrogenic activity in mouse uterotrophic assay at 125 ug as uterus dry weight (mg)/body weight (g) *100; type: functional, tissue-based; method in brief: as §2
[11] = target: T1, Estrogen receptor (Mus musculus); assay: Estrogenic activity in mouse uterotrophic assay at 125 ug as uterus dry weight (mg)/body weight (g) *100; type: functional, tissue-based; method in brief: as §4
[12] = target: T1, Estrogen receptor (Mus musculus); assay: Percent inhibition in anti-uterotrophic assay in mice at 25 ug; type: functional; method in brief: as §2
[13] = target: T1, Estrogen receptor (Mus musculus); assay: Percent inhibition in anti-uterotrophic assay in mice at 625 ug; type: functional; method in brief: as §2
[14] = tested on: Rattus norvegicus; assay: Partial remission in DMBA-induced hormone dependent mammary carcinoma tumor bearing rats at 2 mg/kg in 9 animals; type: functional; method in brief: as §5
[15] = tested on: Rattus norvegicus; assay: Static unchanged DMBA-induced hormone dependent mammary carcinoma tumors in rats at 2 mg/kg in 9 animals; type: functional; method in brief: as §5
[16] = target: T1, Estrogen receptor (Mus musculus); assay: Anti-estrogenic activity in mouse uterotrophic assay at 1 ug as uterus dry weight (mg)/body weight (g) *100; type: functional, tissue-based; method in brief: as §2
[17] = target: T1, Estrogen receptor (Mus musculus); assay: Percent inhibition in anti-uterotrophic assay in mice at 125 ug; type: functional; method in brief: as §2
[18] = target: T1, Estrogen receptor (Mus musculus); assay: Percent inhibition in anti-uterotrophic assay in mice at 5 ug; type: functional; method in brief: as §2
[19] = tested on: Rattus norvegicus; assay: Change in tumor area DMBA-induced hormone dependent mammary carcinoma tumor bearing rats at 2 mg/kg after 7 day therapy in 9 animals; type: functional; settings: in the assay text read “28 day” for “7 day”; method in brief: as §5
[20] = tested on: Rattus norvegicus; assay: Initial DMBA-induced hormone dependent mammary carcinoma tumors in rats at 6 mg/kg; type: functional; method in brief: as §5
[21] = tested on: MDA-MB-231; assay: as §3; type: functional; method in brief: as §1; remark: listed apart in the source
[22] = target: T1, Estrogen receptor (Mus musculus); assay: Percent inhibition in anti-uterotrophic assay in mice at 1 ug; type: functional; method in brief: as §2
[23] = tested on: Rattus norvegicus; assay: New tumor development in DMBA-induced hormone dependent mammary carcinoma in rats at 6 mg/kg; type: functional; method in brief: as §5
[24] = target: T1, Estrogen receptor (Mus musculus); assay: Estrogenic activity in mouse uterotrophic assay at 25 ug as uterus dry weight (mg)/body weight (g) *100; type: functional, tissue-based; method in brief: as §4
[25] = tested on: Rattus norvegicus; assay: Percent complete remission of DMBA-induced hormone dependent mammary carcinoma in rats at 2 mg/kg in 9 animals; type: functional; method in brief: as §5
[26] = target: T1, Estrogen receptor (Mus musculus); assay: Anti-estrogenic activity in mouse uterotrophic assay at 625 ug as uterus dry weight (mg)/body weight (g) *100; type: functional, tissue-based; method in brief: as §2
[27] = target: T1, Estrogen receptor (Mus musculus); assay: Estrogenic activity in mouse uterotrophic assay at 5 ug as uterus dry weight (mg)/body weight (g) *100; type: functional, tissue-based; method in brief: as §4
[28] = target: T1, Estrogen receptor (Mus musculus); assay: Estrogenic activity in mouse uterotrophic assay at 1 ug as uterus dry weight (mg)/body weight (g) *100; type: functional, tissue-based; method in brief: as §4
[29] = tested on: Rattus norvegicus; assay: Change in tumor area DMBA-induced hormone dependent mammary carcinoma tumor bearing rats at 2 mg/kg after 28 day therapy in 9 animals
[30] = target: T1, Estrogen receptor (Mus musculus); assay: Percent inhibition in anti-uterotrophic assay in mice at 0.04 ug; type: functional; settings: in the assay text read “at 1 ug” for “at 0.04 ug”; method in brief: as §2
[31] = tested on: MDA-MB-231; assay: Inhibition of [3H]thymidine incorporation into hormone independent MDA-MB 231 human breast cancer cells at 5x10E-6M; type: functional; method in brief: as §1
[32] = tested on: Rattus norvegicus; assay: New tumor development in DMBA-induced hormone dependent mammary carcinoma in rats at 18 mg/kg; type: functional; method in brief: as §5
[33] = tested on: MDA-MB-231; assay: (§6) Inhibition of [3H]thymidine incorporation into hormone independent MDA-MB 231 human breast cancer cells at 2x10E-6M; type: functional; method in brief: as §1
[34] = target: T1, Estrogen receptor (Mus musculus); assay: Estrogenic activity in mouse uterotrophic assay at 0.2 ug as uterus dry weight (mg)/body weight (g) *100; type: functional, tissue-based; method in brief: as §4
[35] = target: T1, Estrogen receptor (Mus musculus); assay: Estrogenic activity in mouse uterotrophic assay at 0.04 ug as uterus dry weight (mg)/body weight (g) *100; type: functional, tissue-based; method in brief: as §4
[36] = tested on: MDA-MB-231; assay: as §6; type: functional; method in brief: as §1; remark: listed apart in the source
[37] = tested on: Rattus norvegicus; assay: Initial DMBA-induced hormone dependent mammary carcinoma tumors in rats at 18 mg/kg; type: functional; method in brief: as §5
[38] = tested on: MDA-MB-231; assay: Inhibition of [3H]-thymidine incorporation into hormone independent MDA-MB 231 human breast cancer cells at 5x10E-6M; type: functional; method in brief: as §1
[39] = target: T1, Estrogen receptor (Mus musculus); assay: Anti-estrogenic activity in mouse uterotrophic assay at 0.2 ug as uterus dry weight (mg)/body weight (g) *100; type: functional, tissue-based; settings: in the assay text read “at 5 ug” for “at 0.2 ug”; method in brief: as §2
[40] = target: T1, Estrogen receptor (Mus musculus); assay: Anti-estrogenic activity in mouse uterotrophic assay at 0.04 ug as uterus dry weight (mg)/body weight (g) *100; type: functional, tissue-based; settings: in the assay text read “at 1 ug” for “at 0.04 ug”; method in brief: as §2
[41] = tested on: MDA-MB-231; assay: Growth inhibition of hormone independent MDA-MB 231 human breast cancer cells at 5x10E-6M
[42] = tested on: Rattus norvegicus; assay: Initial DMBA-induced hormone dependent mammary carcinoma tumors in rats at 2 mg/kg; type: functional; method in brief: as §5
[43] = target: T1, Estrogen receptor (Mus musculus); assay: Percent inhibition in anti-uterotrophic assay in mice at 0.2 ug; type: functional; settings: in the assay text read “at 5 ug” for “at 0.2 ug”; method in brief: as §2
[44] = tested on: Rattus norvegicus; assay: New tumor development in DMBA-induced hormone dependent mammary carcinoma in rats at 2 mg/kg; type: functional; method in brief: as §5

T1 sequence (O08537 whole entry, looked up): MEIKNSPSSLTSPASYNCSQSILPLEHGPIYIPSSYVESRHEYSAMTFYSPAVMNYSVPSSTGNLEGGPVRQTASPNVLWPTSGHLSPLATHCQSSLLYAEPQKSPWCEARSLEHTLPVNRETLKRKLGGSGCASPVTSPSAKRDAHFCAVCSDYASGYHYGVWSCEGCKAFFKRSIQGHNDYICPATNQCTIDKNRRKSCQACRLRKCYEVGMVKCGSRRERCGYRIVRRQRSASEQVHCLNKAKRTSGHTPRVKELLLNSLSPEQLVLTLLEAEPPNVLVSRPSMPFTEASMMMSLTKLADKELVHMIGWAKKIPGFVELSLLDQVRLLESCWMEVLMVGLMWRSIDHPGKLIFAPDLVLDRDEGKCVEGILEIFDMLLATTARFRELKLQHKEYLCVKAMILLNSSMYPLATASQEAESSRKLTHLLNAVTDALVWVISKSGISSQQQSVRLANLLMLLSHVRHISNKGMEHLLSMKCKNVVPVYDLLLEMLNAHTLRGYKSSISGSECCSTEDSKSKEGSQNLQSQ
T1 sequence (P19785 whole entry, looked up): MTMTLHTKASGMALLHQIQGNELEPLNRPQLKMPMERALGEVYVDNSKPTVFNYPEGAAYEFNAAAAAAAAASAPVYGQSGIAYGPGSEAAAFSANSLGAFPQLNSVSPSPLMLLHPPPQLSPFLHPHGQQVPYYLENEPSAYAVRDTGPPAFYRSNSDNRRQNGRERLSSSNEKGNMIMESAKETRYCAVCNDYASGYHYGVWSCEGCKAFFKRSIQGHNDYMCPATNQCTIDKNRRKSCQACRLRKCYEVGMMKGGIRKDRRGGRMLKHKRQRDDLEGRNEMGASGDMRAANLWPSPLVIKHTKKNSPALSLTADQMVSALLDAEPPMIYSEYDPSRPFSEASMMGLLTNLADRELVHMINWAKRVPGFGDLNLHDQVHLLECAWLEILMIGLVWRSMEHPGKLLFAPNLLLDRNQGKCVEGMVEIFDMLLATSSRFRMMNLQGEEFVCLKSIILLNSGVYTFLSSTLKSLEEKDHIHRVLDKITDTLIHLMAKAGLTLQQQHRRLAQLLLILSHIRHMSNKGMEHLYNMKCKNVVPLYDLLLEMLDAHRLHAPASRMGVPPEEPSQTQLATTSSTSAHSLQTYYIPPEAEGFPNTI

Cn1c(-c2c(Cl)cc(O)cc2Cl)cc2c(Cl)cc(O)cc21
T/C [1]: 5% | Effect [2]: 45.4 | T/C [3]: 88% | T/C [4]: 38% | Cell no./dish x10E3 [5]: 2.2 cpm/dish x10E3 | Cell no./dish x10E5 [5]: 4.12 | Effect [6]: 40.1 | Change [7]: -2% | Effect [8]: 42.7 | Progressive tumors [9]: 28% | Effect [10]: 37.7 | Effect [11]: 34.4 | inhibition [12]: 14% | inhibition [13]: 24% | Partial remission [14]: 28% | Static remission [15]: 25% | Effect [16]: 48.5 | inhibition [17]: 30% | inhibition [18]: 5% | Change [19]: 24% | No. of tumors [20]: 19 | Cell no./dish x10E3 [21]: 36.4 cpm/dish x10E3 | Cell no./dish x10E5 [21]: 10.12 | T/C [21]: 95% | inhibition [22]: -6% | New tumors [23]: 24 | Effect [24]: 26 | Complete remission [25]: 19% | Effect [26]: 39.6 | Effect [27]: 18.2 | Effect [28]: 16

CCCn1c(-c2c(Cl)cc(O)cc2Cl)cc2c(Cl)cc(O)cc21
Change [7]: 0% | Progressive tumors [9]: 23% | Change [29]: 57% | Partial remission [14]: 19% | Static remission [15]: 50% | No. of tumors [20]: 17 | New tumors [23]: 9 | Complete remission [25]: 8%

CCn1c(-c2c(Cl)cc(O)cc2Cl)cc2c(Cl)cc(O)cc21
inhibition [30]: -7% | T/C [31]: 14% | [3H]thymidine incorporation [31]: 5.8 cpm/dish x10E3 | T/C [1]: 16% | Effect [2]: 46.3 | T/C [3]: 98% | T/C [4]: 25% | New tumors [32]: 5 | Cell no./dish x10E3 [5]: 6.6 cpm/dish x10E3 | Cell no./dish x10E5 [5]: 2.71 | Change ([7]; 2 mg/kg): 2% and 1% and 0% | Effect [8]: 39.3 | Progressive tumors ([9]; 2 mg/kg): 24% and 15% and 16% | Effect [11]: 40.6 | T/C [33]: 88% | inhibition [12]: 25% | Effect [34]: 21.7 | Partial remission ([14]; 2 mg/kg): 14% and 15% and 24% | Effect [35]: 19.8 | Cell no./dish x10E3 [36]: 36.2 cpm/dish x10E3 | Cell no./dish x10E5 [36]: 9.38 | T/C [36]: 88% | No. of tumors [37]: 20 | Cell no./dish x10E5 [38]: 5.44 | Effect [16]: 48.7 | inhibition [18]: 2% | Effect [39]: 46.3 | Effect [40]: 48.7 | No. of tumors [20]: 22 | Cell no./dish x10E3 [21]: 40.2 cpm/dish x10E3 | Cell no./dish x10E5 [21]: 11.35 | T/C [21]: 106% | inhibition [22]: -7% | New tumors [23]: 4 | Effect [24]: 45.8 | Complete remission ([25]; 2 mg/kg): 43% and 62% and 56% | Effect [27]: 22.2 | Effect [28]: 21.5 | T/C [41]: 51% | No. of tumors [42]: 22 | inhibition [43]: 2% | New tumors [44]: 15

— ChEMBL document CHEMBL1122306, “2-(Hydroxyphenyl)indoles: a new class of mammary tumor inhibiting compounds” (1983)
